{"data": "Experimental data gathered from unrelated publications", "target": "LIM domain kinase 1 (LIMK1, Homo sapiens, UniProt P53667)"}
{"SMILES": "O=C(c1ccc(Nc2ncc(Cl)c(-c3ccc(Cl)s3)n2)cc1)N1CCC(N2CCCC2)CC1", "assay": "binding, competition with immobilised ligand", "conditions": "1 µM", "remaining binding [%]": 40}
{"SMILES": "C=CC(=O)N1CCC(C(=O)NCC(=O)N2CCN(c3nc(-c4cnc(N)nc4C(F)F)nc(N4CCOCC4)n3)CC2)CC1", "assay": "binding, competition with immobilised ligand", "conditions": "1 µM", "remaining binding [%]": 100}
{"SMILES": "C[C@@H](c1ccc(-n2cnc3c(N)ncnc32)cc1)N1CCc2nn(C)c(Cc3ccccc3)c2C1=O", "assay": "binding, competition with immobilised ligand", "conditions": "0.1 µM", "remaining binding [%]": 65}
{"SMILES": "C[C@@H]1CCN(c2nccc(-c3cnn4ncccc34)n2)C1", "assay": "binding", "conditions": "1 µM", "remaining binding [%]": 100}
{"SMILES": "CC(=O)N1CCC(c2ccc(C(=O)NC(=N)N)cc2C(F)(F)F)CC1", "assay": "cell-free assay, competition with immobilised ligand", "conditions": "1 µM", "remaining binding [%]": 100}
{"SMILES": "CNC(=O)[C@@H]1CC[C@@H](n2c(-c3ccc4cnccc4c3)nc3ccc(C(=O)NCc4cccc(C(N)=O)c4)cc32)C1", "assay": "binding, competition with immobilised ligand", "conditions": "1 µM", "remaining binding [%]": 100}
{"SMILES": "O=C(NCc1ncc(C(F)(F)F)cc1Cl)c1ccc2c(c1)C1(CCS(=O)(=O)CC1)[C@@H](C1CC1)N2S(=O)(=O)c1ccc(F)cc1", "assay": "cell-free assay, competition with immobilised ligand", "conditions": "1 µM", "remaining binding [%]": 91}
{"SMILES": "O=C(NCCCN1CCOCC1)c1ccc(Nc2ncc(Cl)c(-c3ccc(Cl)s3)n2)cc1", "assay": "binding, competition with immobilised ligand", "conditions": "1 µM", "remaining binding [%]": 83}
{"SMILES": "O=C(NCC1CCOCC1)c1n[nH]cc1NC(=O)c1c(F)cccc1F", "assay": "binding, competition with immobilised ligand", "conditions": "1 µM", "remaining binding [%]": 100}
{"SMILES": "CN(C)c1ncc(F)c(-c2cnn3ncccc23)n1", "assay": "binding", "conditions": "1 µM", "remaining binding [%]": 89}
{"SMILES": "COc1cc(-c2cn(C3CCc4c(F)cccc4N(CC(F)(F)F)C3=O)nn2)ccc1-n1cnc(C)c1 (stereo not drawn)", "assay": "cell-free assay, competition with immobilised ligand", "conditions": "1 µM", "remaining binding [%]": 100}
{"SMILES": "O=C(c1ccc(Nc2nccc(-c3cc4ccccc4s3)n2)cc1)N1CCC(N2CCCC2)CC1", "assay": "binding, competition with immobilised ligand", "conditions": "1 µM", "remaining binding [%]": 20}
{"SMILES": "F[C@@H]1CCN(c2nccc(-c3cnn4ncccc34)n2)C1", "assay": "binding", "conditions": "1 µM", "remaining binding [%]": 89}
{"SMILES": "CCC(=N\\O)/C(C)=C/c1ccc(F)cc1", "assay": "cell-free assay, competition with immobilised ligand", "conditions": "1 µM", "remaining binding [%]": 78}
{"SMILES": "COc1cnc(Nc2cccc(S(N)(=O)=O)c2)nc1N1CCN(c2ccccc2)CC1", "assay": "binding, competition with immobilised ligand", "conditions": "1 µM", "remaining binding [%]": 100}
{"SMILES": "CN(C)c1nccc(-c2cnc3ncccn23)n1", "assay": "binding", "conditions": "1 µM", "remaining binding [%]": 100}
{"SMILES": "CCCCN(CCCC)C(=O)CN1C[C@@H](c2cc(OC)c3c(c2)OCO3)[C@H](C(=O)O)[C@H]1CC(C)(C)CCC", "assay": "cell-free assay, competition with immobilised ligand", "conditions": "1 µM", "remaining binding [%]": 99}
{"SMILES": "Cc1cnn2ncc(-c3ccnc(N(C)C)n3)c2c1", "assay": "binding", "conditions": "1 µM", "remaining binding [%]": 100}
{"SMILES": "Cc1c(NC(=O)c2cc(C(N)=O)nc3cc(F)ccc23)c(C(F)(F)F)nn1Cc1ccc(C#N)cc1", "assay": "cell-free assay, competition with immobilised ligand", "conditions": "1 µM", "remaining binding [%]": 78}
{"SMILES": "N[C@@H]1CCN(c2nccc(-c3cnn4ncccc34)n2)C1", "assay": "binding", "conditions": "1 µM", "remaining binding [%]": 73}
{"SMILES": "c1cncc(-c2cccc(Nc3nccc(NC4CCCCC4)n3)c2)c1", "assay": "binding, competition with immobilised ligand", "conditions": "10 µM", "remaining binding [%]": 56}
